{"data": "Measurements gathered from unrelated publications", "target": "RAC-beta serine/threonine-protein kinase (AKT2, Homo sapiens, UniProt P31751)", "note": "Compare with care: the assays were run in different laboratories."}
{"SMILES": "CCS(=O)(=O)c1cc2cc(C[C@@](O)(CC(C)(C)c3ccc(F)cc3C(N)=O)C(F)(F)F)[nH]c2cn1", "effect on": "cell-free assay", "technique": "competition with immobilised ligand", "concentration": "1 µM", "remaining binding": "93%"}
{"SMILES": "CCN1CCN(Cc2ccc(C(=O)Nc3ccc(C)c(Oc4ccc5c(c4)CC(=O)N5)c3)cc2C(F)(F)F)CC1", "effect on": "binding", "technique": "competition with immobilised ligand", "concentration": "1 µM", "remaining binding": "100%"}
{"SMILES": "CC(C)CC(=O)N1CCc2nc(-c3ccc(Br)cc3)nc(N(C)Cc3ccccc3)c2C1", "effect on": "cell-free assay", "technique": "competition with immobilised ligand", "concentration": "0.1 µM", "remaining binding": "100%"}
{"SMILES": "N[C@@H]1CCN(c2nccc(-c3cnn4ncccc34)n2)C1", "effect on": "binding", "concentration": "1 µM", "remaining binding": "100%"}
{"SMILES": "O=C(O)[C@@H]1[C@@H](Cn2nnc3ccccc3c2=O)CC[C@H]1C(=O)c1ccc(OCCC2CCOCC2)cc1", "effect on": "cell-free assay", "technique": "competition with immobilised ligand", "concentration": "1 µM", "remaining binding": "100%"}
{"SMILES": "COc1cnc(Nc2cccc(S(N)(=O)=O)c2)nc1N1CCN(c2ccccc2)C(=O)C1", "effect on": "binding", "technique": "competition with immobilised ligand", "concentration": "1 µM", "remaining binding": "100%"}
{"SMILES": "CN(C)CC#Cc1ccc(OCCCc2sc(N3CCc4cccc(C(=O)Nc5nc6ccccc6s5)c4C3)nc2C(=O)O)c(F)c1", "effect on": "cell-free assay", "technique": "competition with immobilised ligand", "concentration": "1 µM", "remaining binding": "100%"}
{"SMILES": "O=C(NCCCN1CCOCC1)c1ccc(Nc2nccc(-c3cc4ccccc4s3)n2)cc1", "effect on": "binding", "technique": "competition with immobilised ligand", "concentration": "1 µM", "remaining binding": "87%"}
{"SMILES": "CC1CCCN1c1nccc(-c2cnn3ncccc23)n1 (stereo not drawn)", "effect on": "binding", "concentration": "1 µM", "remaining binding": "100%"}
{"SMILES": "COc1ncc2cc3ccccc3nc2c1C#N", "effect on": "cell-free assay", "technique": "competition with immobilised ligand", "concentration": "5 µM", "remaining binding": "95%"}
{"SMILES": "C[C@H]1CCN(c2nccc(-c3cnn4ncccc34)n2)C1", "effect on": "binding", "concentration": "1 µM", "remaining binding": "100%"}
{"SMILES": "COc1cnc(Nc2cccc(S(N)(=O)=O)c2)nc1N1CCN(c2ccccc2)CC1", "effect on": "binding", "technique": "competition with immobilised ligand", "concentration": "1 µM", "remaining binding": "94%"}
{"SMILES": "O=C(Nc1c[nH]nc1C(=O)NC1CCNCC1)c1cc(F)cc(F)c1", "effect on": "binding", "technique": "competition with immobilised ligand", "concentration": "1 µM", "remaining binding": "87%"}
{"SMILES": "Nc1ncc2c(n1)-c1c([nH]c3ccc(C#CC4CC4)cc13)CCCC2", "effect on": "binding", "technique": "competition with immobilised ligand", "concentration": "1 µM", "remaining binding": "100%"}
{"SMILES": "CC(C)(C)c1ccc(-c2nc(CBr)nn2-c2cccc(O)c2)cc1", "effect on": "cell-free assay", "technique": "competition with immobilised ligand", "concentration": "10 µM", "remaining binding": "70%"}
{"SMILES": "C[C@@H]1CN(c2ccc3ncc(-c4ccc5[nH]nc(C6CC6)c5c4)n3n2)C[C@H](C)O1", "effect on": "binding", "technique": "competition with immobilised ligand", "concentration": "0.5 µM", "remaining binding": "97%"}
{"SMILES": "c1cnn2ncc(-c3ccnc(N4CCC45COC5)n3)c2c1", "effect on": "binding", "concentration": "1 µM", "remaining binding": "96%"}
{"SMILES": "Cc1cnc(Nc2ccc(C(=O)N3CCC(N4CCCC4)CC3)cc2)nc1-c1cc2ccccc2s1", "effect on": "binding", "technique": "competition with immobilised ligand", "concentration": "1 µM", "remaining binding": "83%"}
{"SMILES": "CC(=O)N1CCC(c2ccc(C(=O)NC(=N)N)cc2C(F)(F)F)CC1", "effect on": "cell-free assay", "technique": "competition with immobilised ligand", "concentration": "1 µM", "remaining binding": "99%"}
{"SMILES": "COc1ccnn2ncc(-c3ccnc(N(C)C)n3)c12", "effect on": "binding", "concentration": "1 µM", "remaining binding": "100%"}
{"SMILES": "N#CC1(c2ccccn2)CCN(Cc2cc(C(=O)N3CCCC3)c(=O)n3ccccc23)CC1", "effect on": "cell-free assay", "technique": "competition with immobilised ligand", "concentration": "1 µM", "remaining binding": "84%"}
{"SMILES": "F[C@@H]1CCN(c2nccc(-c3cnn4ncccc34)n2)C1", "effect on": "binding", "concentration": "1 µM", "remaining binding": "86%"}
{"SMILES": "CCC(=O)N[C@@H]1CC[C@H](C(=O)N(C)c2ccc(-c3nc4ccccc4o3)cc2)C1", "effect on": "cell-free assay", "technique": "competition with immobilised ligand", "concentration": "1 µM", "remaining binding": "72%"}
{"SMILES": "O=C(c1ccc(Nc2nccc(-c3cc4ccccc4s3)n2)cc1)N1CCC(N2CCCC2)CC1", "effect on": "binding", "technique": "competition with immobilised ligand", "concentration": "1 µM", "remaining binding": "100%"}
